Experimental findings from ChEMBL document CHEMBL4043163, “Methyl propiolate and 3-butynone: Starting points for synthesis of amphiphilic 1,2,3-triazole peptidomimetics for antimicrobial evaluation” (Bioorg Med Chem, 2017) are described below.

Data set [1] relates to Enterococcus faecalis. Description: Antimicrobial activity against Enterococcus faecalis ATCC 29212 assessed as growth inhibition incubated overnight at 37degC by visual and photometry based method. The format is functional.
The test system of data set [2] is Staphylococcus aureus. Description: Antimicrobial activity against Staphylococcus aureus ATCC 25923 assessed as growth inhibition incubated overnight at 37degC by visual and photometry based method. The format is functional.
Another data set has as its system Streptococcus agalactiae. Description: Antimicrobial activity against Streptococcus agalactiae ATCC 12386 assessed as growth inhibition incubated overnight at 37degC by visual and photometry based method. It counts as functional.
For data set [3], the system named is Escherichia coli. The data set is described as follows: Antimicrobial activity against Escherichia coli ATCC 25922 assessed as growth inhibition incubated overnight at 37degC by visual and photometry based method. It counts as functional.
The test system of data set [4] is Pseudomonas aeruginosa. The data set is described as follows: Antimicrobial activity against Pseudomonas aeruginosa ATCC 27853 assessed as growth inhibition incubated overnight at 37degC by visual and photometry based method. The format is functional.
The subject of a further data set is HepG2. Description: Cytotoxicity against human HepG2 cells incubated for 24 hrs by CellTiter 96 aqueous one solution reagent based assay. Conditions: HepG2, 24 h. It counts as cell-based. The gist of the method:
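HepG2 seeded 20,000 cells/well overnight, then exposed 24 h to a concentration range in serum-free MEM Earle's (gentamycin, NEAA, pyruvate, alanyl-glutamine); MTS reagent 1 h, absorbance 485 nm; % survival versus medium and Triton X-100 controls; EC50 from four-parameter normalized nonlinear regression.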

A short description of data set [5]: Selectivity index, ratio of EC50 for human HepG2 cells to MIC for Streptococcus agalactiae ATCC 12386. The format is toxicity. Conditions: read-out: Selectivity Index. The method in brief:
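Selectivity index computed as HepG2 EC50 (24 h MTS assay) divided by S. agalactiae MIC.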

The test system of data set [6] is Staphylococcus epidermidis. Description: Inhibition of biofilm formation of Staphylococcus epidermidis incubated overnight at 37degC by crystal violet based assay. It counts as functional.
Data set [7] concerns Enterococcus faecalis. The data set is described as follows: Antimicrobial activity against Enterococcus faecalis ATCC 29212 assessed as growth inhibition at =<64 ug/ml incubated overnight at 37degC by visual and photometry based method. It counts as functional.
Data set [8] has as its system Escherichia coli. Description: Antimicrobial activity against Escherichia coli ATCC 25922 assessed as growth inhibition =<64 ug/ml incubated overnight at 37degC by visual and photometry based method. It counts as functional.
In data set [9] the test system is Pseudomonas aeruginosa. The data set is described as follows: Antimicrobial activity against Pseudomonas aeruginosa ATCC 27853 assessed as growth inhibition =<64 ug/ml incubated overnight at 37degC by visual and photometry based method. The format is functional.
Data set [10] deals with Staphylococcus aureus. The data set is described as follows: Antimicrobial activity against Staphylococcus aureus ATCC 25923 assessed as growth inhibition =<64 ug/ml incubated overnight at 37degC by visual and photometry based method. It counts as functional.

As a reminder, the EC50 is the concentration at which the effect is half-maximal. A lower EC50 goes with a more potent agent.

Activity calls are given as the source filed them. The rule behind the calls is not given here.

Consider `C/C(=N\NC(=N)N)c1cn(-c2cc(C(C)(C)C)cc(C(C)(C)C)c2)nn1.O=C(O)C(F)(F)F`, for which the MIC was 4 µg/mL in the data set on Enterococcus faecalis [1]; 4 µg/mL in the data set on Staphylococcus aureus [2]; 2 µg/mL in the data set on Streptococcus agalactiae; 4 µg/mL in the data set with Escherichia coli [3]; 16 µg/mL with Pseudomonas aeruginosa [4]; 4 µg/mL in [6]. The same compound displayed an EC50 in the data set with HepG2 of 2.6 µg/mL. Further, in data set [5], the selectivity ratio was 1.32.

As to `CN1CCN(C(=O)c2cn(C34CC5CC(CC(C5)C3)C4)nn2)CC1`, the MIC entry with Enterococcus faecalis [1], in the data set on Staphylococcus aureus [2], with Streptococcus agalactiae, in the data set on Escherichia coli [3] and in the data set with Pseudomonas aeruginosa [4] was “inactive” each time.

Take `CCCCCCCn1cc(C(=O)NCCN)nn1`: the MIC result with Enterococcus faecalis [1], with Staphylococcus aureus [2], in the data set with Streptococcus agalactiae, with Escherichia coli [3] and with Pseudomonas aeruginosa [4] was “inactive” throughout.

Regarding `CN1CCN(C(=O)c2cn(Cc3cc(C(C)(C)C)cc(C(C)(C)C)c3)nn2)CC1`, the MIC result in the data set on Enterococcus faecalis [1], in the data set on Staphylococcus aureus [2], in the data set on Streptococcus agalactiae, in the data set with Escherichia coli [3] and in the data set on Pseudomonas aeruginosa [4] was “inactive” in each case.

Turning to `N=C(N)N1CCN(C(=O)c2cn(C34CC5CC(CC(C5)C3)C4)nn2)CC1`, the MIC entry with Enterococcus faecalis [1], with Staphylococcus aureus [2], in the data set on Streptococcus agalactiae, in the data set on Escherichia coli [3] and in the data set on Pseudomonas aeruginosa [4] was “inactive” throughout.

As for `CCCCCCCn1cc(C(=O)N2CCNCC2)nn1`, the MIC entry in the data set with Enterococcus faecalis [1], in the data set on Staphylococcus aureus [2], in the data set on Streptococcus agalactiae, in the data set on Escherichia coli [3] and in the data set with Pseudomonas aeruginosa [4] was “inactive” throughout.

Turning to `CCCCCCCOc1ccc(-n2cc(C(=O)NCCN)nn2)cc1.Cl`, the MIC with Staphylococcus aureus [2] was 4 µg/mL; with Streptococcus agalactiae it was 8 µg/mL; in the data set with Pseudomonas aeruginosa [4] it was 16 µg/mL; in [6], 4 µg/mL. The “growth inhibition (GI)” value in the data set on Enterococcus faecalis [7] and in the data set with Escherichia coli [8] was “inactive” throughout. Moreover, the EC50 in the data set with HepG2 came out at 3.5 µg/mL. Moreover, the selectivity ratio in [5] worked out at 0.44.

Take `CCCCCCCn1cc(C(=O)N2CCN(C(=N)N)CC2)nn1`: the MIC entry in the data set with Enterococcus faecalis [1], in the data set with Staphylococcus aureus [2], with Streptococcus agalactiae, in the data set on Escherichia coli [3] and in the data set with Pseudomonas aeruginosa [4] was “inactive” each time.

Turning to `CC(C)(C)c1ccc(Cn2cc(C(=O)N3CCNCC3)nn2)cc1`, the MIC result in the data set with Enterococcus faecalis [1], in the data set on Staphylococcus aureus [2], in the data set with Streptococcus agalactiae, with Escherichia coli [3] and in the data set on Pseudomonas aeruginosa [4] was “inactive” in each case.

Turning to `CC(C)(C)c1cc(Cn2cc(C(=O)NCCNC(=N)N)nn2)cc(C(C)(C)C)c1.Cl`, the MIC with Enterococcus faecalis [1] came to 64 µg/mL; with Staphylococcus aureus [2], 32 µg/mL; in the data set on Streptococcus agalactiae, 16 µg/mL; in the data set on Escherichia coli [3] it was 64 µg/mL; with Pseudomonas aeruginosa [4], 32 µg/mL.

For `CC(C)(C)c1cc(Cn2cc(C(=O)N3CCNCC3)nn2)cc(C(C)(C)C)c1.Cl`, the MIC with Staphylococcus aureus [2], in the data set on Streptococcus agalactiae and in the data set with Escherichia coli [3] was 64 µg/mL in each case. Also, the “growth inhibition (GI)” value in the data set on Enterococcus faecalis [7] and in the data set on Pseudomonas aeruginosa [9] was “inactive” throughout.

Regarding `CC(C)(C)c1ccc(Cn2cc(C(=O)NCCN)nn2)cc1`, the MIC result in the data set with Enterococcus faecalis [1], in the data set with Staphylococcus aureus [2], in the data set on Streptococcus agalactiae, with Escherichia coli [3] and with Pseudomonas aeruginosa [4] was “inactive” in each case.

Regarding `C/C(=N\NC(=N)N)c1cn(Cc2cc(C(C)(C)C)cc(C(C)(C)C)c2)nn1.Cl`, the MIC in the data set on Enterococcus faecalis [1] was 8 µg/mL; in the data set with Staphylococcus aureus [2] it was 4 µg/mL; with Streptococcus agalactiae it was 4 µg/mL; in the data set on Escherichia coli [3], 8 µg/mL; in the data set on Pseudomonas aeruginosa [4] it was 8 µg/mL; in data set [6], 4 µg/mL. The midpoint of the response in the data set on HepG2, the EC50, lay at 2.3 µg/mL. For the same compound, the selectivity ratio in data set [5] was found to be 0.57.

On to `CCCCCCCOc1ccc(-n2cc(C(=O)NCCNC(=N)N)nn2)cc1.Cl`, for which the MIC came out at 16 µg/mL in the data set with Enterococcus faecalis [1]; 4 µg/mL in the data set on Staphylococcus aureus [2]; 8 µg/mL with Streptococcus agalactiae; 8 µg/mL with Escherichia coli [3]; 8 µg/mL in the data set with Pseudomonas aeruginosa [4]; 4 µg/mL in data set [6]. The EC50 in the data set with HepG2 was 23.8 µg/mL. In data set [5], the selectivity ratio stood at 2.97.

On to `N=C(N)NCCNC(=O)c1cn(C23CC4CC(CC(C4)C2)C3)nn1`, for which the MIC entry with Enterococcus faecalis [1], in the data set with Staphylococcus aureus [2], in the data set on Streptococcus agalactiae, in the data set with Escherichia coli [3] and with Pseudomonas aeruginosa [4] was “inactive” in each case.

For the compound `CC(C)(C)c1cc(-n2cc(C(=O)NCCNC(=N)N)nn2)cc(C(C)(C)C)c1.Cl`, the MIC is 16 µg/mL with Enterococcus faecalis [1]; 8 µg/mL in the data set with Staphylococcus aureus [2]; 8 µg/mL with Streptococcus agalactiae; 16 µg/mL in the data set on Escherichia coli [3]; 16 µg/mL in the data set with Pseudomonas aeruginosa [4]; 4 µg/mL in [6]. This compound also had an EC50 in the data set on HepG2 of 31.3 µg/mL. Further, the selectivity ratio in [5] is 3.91.

As to `NCCNC(=O)c1cn(C23CC4CC(CC(C4)C2)C3)nn1`, the MIC entry in the data set with Enterococcus faecalis [1], with Staphylococcus aureus [2], with Streptococcus agalactiae, with Escherichia coli [3] and in the data set on Pseudomonas aeruginosa [4] was “inactive” each time.

Consider `CN1CCN(C(=O)c2cn(Cc3ccc(C(C)(C)C)cc3)nn2)CC1`, for which the MIC result in the data set with Enterococcus faecalis [1], with Staphylococcus aureus [2], in the data set on Streptococcus agalactiae, in the data set with Escherichia coli [3] and in the data set with Pseudomonas aeruginosa [4] was “inactive” each time.

Consider `CC(C)(C)c1cc(Cn2cc(C(=O)NCCN)nn2)cc(C(C)(C)C)c1.Cl`, for which the MIC in the data set on Staphylococcus aureus [2] is 64 µg/mL; in the data set with Streptococcus agalactiae, 64 µg/mL; with Escherichia coli [3], 32 µg/mL; in the data set on Pseudomonas aeruginosa [4] it was 64 µg/mL. Besides, in the data set with Enterococcus faecalis [7], the “growth inhibition (GI)” value is “inactive”.

For `CC(C)(C)c1cc(COc2ccc(-n3cc(C(=O)NCCN)nn3)cc2)cc(C(C)(C)C)c1.Cl`, the MIC with Enterococcus faecalis [1] stood at 8 µg/mL; with Streptococcus agalactiae, 2 µg/mL; in the data set on Pseudomonas aeruginosa [4], 16 µg/mL; in [6], 8 µg/mL. Further, the “growth inhibition (GI)” value in the data set on Escherichia coli [8] and in the data set with Staphylococcus aureus [10] was “inactive” in each case. The EC50 in the data set with HepG2 turned out to be 2.9 µg/mL. Further, in [5], the selectivity ratio came out at 1.44.

Turning to `CC(C)(C)c1ccc(Cn2cc(C(=O)NCCNC(=N)N)nn2)cc1`, the MIC result in the data set with Enterococcus faecalis [1], in the data set on Staphylococcus aureus [2], in the data set on Streptococcus agalactiae, in the data set on Escherichia coli [3] and with Pseudomonas aeruginosa [4] was “inactive” throughout.

As to `CC(C)(C)c1cc(Cn2cc(C(=O)N3CCN(C(=N)N)CC3)nn2)cc(C(C)(C)C)c1.Cl`, the MIC in the data set on Staphylococcus aureus [2] was 64 µg/mL; with Streptococcus agalactiae, 32 µg/mL; with Pseudomonas aeruginosa [4], 64 µg/mL. For the same compound, the “growth inhibition (GI)” value in the data set with Enterococcus faecalis [7] and in the data set on Escherichia coli [8] was “inactive” each time.

On to `O=C(c1cn(C23CC4CC(CC(C4)C2)C3)nn1)N1CCNCC1`, for which the MIC result in the data set on Enterococcus faecalis [1], in the data set on Staphylococcus aureus [2], in the data set with Streptococcus agalactiae, with Escherichia coli [3] and in the data set with Pseudomonas aeruginosa [4] was “inactive” throughout.

For GENTAMICIN, the MIC in the data set with Enterococcus faecalis [1] amounted to 10 µg/mL; with Staphylococcus aureus [2], 0.13 µg/mL; with Streptococcus agalactiae, 4 µg/mL.

`CCCCCCCn1cc(C(=O)NCCNC(=N)N)nn1`: the MIC entry with Enterococcus faecalis [1], with Staphylococcus aureus [2], with Streptococcus agalactiae, in the data set on Escherichia coli [3] and in the data set on Pseudomonas aeruginosa [4] was “inactive” in each case.

With `CCCCCCCOc1ccc(-n2cc(/C(C)=N/NC(=N)N)nn2)cc1.O=C(O)C(F)(F)F`, the MIC stood at 32 µg/mL with Enterococcus faecalis [1]; 8 µg/mL with Streptococcus agalactiae; 16 µg/mL in the data set on Escherichia coli [3]; 64 µg/mL in the data set on Pseudomonas aeruginosa [4]; 8 µg/mL in data set [6]. Also, the “growth inhibition (GI)” value in the data set on Staphylococcus aureus [10] was “inactive”. In the data set on HepG2, this compound had an EC50 of 2 µg/mL. The selectivity ratio in [5] was found to be 0.25.

For the compound `CCCCCCCn1cc(C(=O)N2CCN(C)CC2)nn1`, the MIC entry in the data set on Enterococcus faecalis [1], in the data set with Staphylococcus aureus [2], with Streptococcus agalactiae, with Escherichia coli [3] and in the data set on Pseudomonas aeruginosa [4] was “inactive” each time.

On to `CC(C)(C)c1cc(COc2ccc(-n3cc(C(=O)NCCNC(=N)N)nn3)cc2)cc(C(C)(C)C)c1.Cl`, for which the MIC was 16 µg/mL in the data set on Enterococcus faecalis [1], 8 µg/mL with Staphylococcus aureus [2], 4 µg/mL in the data set on Streptococcus agalactiae and 2 µg/mL in [6]. The “growth inhibition (GI)” value in the data set on Escherichia coli [8] and in the data set on Pseudomonas aeruginosa [9] was “inactive” in each case. This compound also returned an EC50 with HepG2 of 16.2 µg/mL. In addition, the selectivity ratio in [5] stood at 4.04.
